Results collected from several papers.
Lines come from different studies, so protocols differ.
Effect on: cell growth or viability

O=C(Nc1ccc(Cl)cc1)C1CCCN(C(=O)c2cc(C(F)(F)F)cc(C(F)(F)F)c2)C1 (racemic) — viability (HBL1; ATP luminescence; 1 µM; 5 days): 92.8%
CCNc1nc2ccc(-c3c/c(=N\c4ccccc4NC(=O)CCN)c4ccccc4o3)cc2o1 — inhibition (MDA-MB-468; CCK-8; 1 µM): 31.4%
O=C(CCCCCCC(=O)Nc1ccccc1)NO — viability (HBL1; ATP luminescence; 1 µM; 5 days): 10.7%
Cc1n[nH]c2ccc3nc(-c4ccc(C(=O)NCCN(C)C)cc4)c4c(c3c12)CCCCC4 — GI50 (MV4-11; resazurin; 72 h): 98 nM
C[C@H](Nc1ccc2c(c1)OCCn1cc(N3C(=O)OC[C@H]3C(F)F)nc1-2)C(N)=O — EC50 (MFE-280; ATP luminescence; 5 days): 42.1 nM
O=C(/C=C/c1cccc(C(=O)NO)c1)NO — viability (HBL1; ATP luminescence; 1 µM; 5 days): 37.7%
CNCCC(=O)Nc1ccccc1/N=c1\cc(-c2ccc3nc(N)oc3c2)oc2ccccc12 — inhibition (MDA-MB-468; CCK-8; 1 µM): 40.6%
CCN(CC)CCNC(=O)c1ccc(-c2nc3ccc4[nH]ncc4c3c3c2CCCC3)cc1 — GI50 (MV4-11; resazurin; 72 h): 440 nM
CCOC(=O)c1ccc(-c2nn(Cc3ccccc3)c3ccccc23)o1 — inhibition (RBE; ATP luminescence; 46 µM; 72 h): 35%
COc1ccc2/c(=N/c3ccccc3NC(=O)[C@@H](N)CO)cc(-c3ccc4c(c3)OCCO4)oc2c1 — inhibition (MDA-MB-468; CCK-8; 1 µM): 15.1%
CN(C)CCNC(=O)c1ccc(-c2nc3ccc4[nH]ncc4c3c3c2CC(F)(F)CC3)cc1 — GI50 (MV4-11; resazurin; 72 h): 112 nM
CCN(Cc1ccccc1)c1ccc(CO)c(Cl)c1 — inhibition (RBE; ATP luminescence; 46 µM; 72 h): 57%
CC(=O)OC[C@H]1O[C@@H](n2cnc(N)nc2=O)[C@H](OC(C)=O)[C@@H]1OC(C)=O — viability (HBL1; ATP luminescence; 0.5 µM; 5 days): 111%
Cc1n[nH]c2ccc3nc(-c4ccc(C(=O)N(C)CCN(C)C)nc4)c4c(c3c12)CCCCC4 — GI50 (MV4-11; resazurin; 72 h): 1100 nM
COC(=O)CNC(=O)C(=O)OC — viability (HBL1; ATP luminescence; 1 µM; 5 days): 93.3%
COc1cnccc1Cn1nc(-c2ccc(CO)o2)c2ccccc21 — inhibition (RBE; ATP luminescence; 46 µM; 72 h): 85%
C=C(NC(=O)C(=C)NC(=O)c1csc(C2=N[C@@H]3c4csc(n4)[C@H]4NC(=O)c5csc(n5)[C@H]([C@](C)(O)[C@@H](C)O)NC(=O)[C@H]5CSC(=N5)/C(=C/C)NC(=O)[C@H]([C@@H](C)O)NC(=O)c5csc(n5)[C@]3(CC2)NC(=O)[C@H](C)NC(=O)C(=C)NC(=O)[C@H](C)NC(=O)[C@H]([C@@H](C)CC)N[C@@H]2C=Cc3c([C@H](C)O)cc(nc3[C@H]2O)C(=O)O[C@@H]4C)n1)C(N)=O — EC50 (C4-2): 7300 nM
OCCc1ccc(-c2nn(Cc3ccccc3)c3ccccc23)o1 — inhibition (RBE; ATP luminescence; 46 µM; 72 h): 21%
CN(C)CCNC(=O)c1ccc(-c2nc3ccc4[nH]ncc4c3c3c2CCCCC3)cc1 — GI50 (MV4-11; resazurin; 72 h): 25 nM
CCN(Cc1cccc(C)c1)c1ccc(CO)c(Cl)c1 — inhibition (RBE; ATP luminescence; 46 µM; 72 h): 85%
COCCC(=O)Nc1ccccc1/N=c1\cc(-c2ccc3c(c2)OCO3)oc2ccccc12 — inhibition (MDA-MB-468; CCK-8; 1 µM): 2.51%
O=C(NO)c1ccc(CC(=O)N(CCO)c2ccccc2)cc1 — viability (HBL1; ATP luminescence; 0.1 µM; 5 days): 103%
COc1ccc2/c(=N/c3ccccc3NC(=O)CN)cc(-c3ccc4c(c3)OCCO4)oc2c1 — inhibition (MDA-MB-468; CCK-8; 1 µM): 15.2%
O=C(NC1CC1)c1ccc(-c2nc3ccc4[nH]ncc4c3c3c2CCCC3)cc1 — GI50 (MV4-11; resazurin; 72 h): 481 nM
OCc1ccc(N(Cc2ccc(F)cc2)Cc2ccc(F)cc2)cc1Cl — inhibition (RBE; ATP luminescence; 46 µM; 72 h): 78%
Oc1cccc(-c2nc(N3CCOCC3)c3oc4ncccc4c3n2)c1 — inhibition (MDA-MB-468; CCK-8; 1 µM): 2.69%
O=C(CCCCCCSc1ccc2ccccc2c1)NO — viability (HBL1; ATP luminescence; 1 µM; 5 days): 98.6%
OCc1ccc(-c2nn(Cc3cncnc3)c3ccccc23)o1 — inhibition (RBE; ATP luminescence; 46 µM; 72 h): 71%
NC(=O)C1CCCN1C(=O)Nc1ccccc1/N=c1\cc(-c2ccc3c(c2)OCCO3)oc2cc(F)ccc12 (stereo not shown) — inhibition (MDA-MB-468; CCK-8; 1 µM): 3.25%
CN(C)CC1(NC(=O)c2ccc(-c3nc4ccc5[nH]ncc5c4c4c3CCCC4)cc2)CC1 — GI50 (MV4-11; resazurin; 72 h): 536 nM
CC(c1ccccc1)n1nc(-c2ccc(CO)o2)c2ccccc21 (stereo not shown) — inhibition (RBE; ATP luminescence; 46 µM; 72 h): 76%
NCCCC(=O)Nc1ccccc1/N=c1\cc(-c2ccc3c(c2)OCO3)oc2ccccc12 — inhibition (MDA-MB-468; CCK-8; 1 µM): 8.13%
CN(C)CCNC(=O)c1ccc(-c2nc3ccc4[nH]ncc4c3c3c2CC(C)(C)CC3)cc1 — GI50 (MV4-11; resazurin; 72 h): 80 nM
O=C(Nc1cccc(Br)c1)c1cccc(S(=O)(=O)N2CCCCCC2)c1 — viability (HBL1; ATP luminescence; 0.5 µM; 5 days): 110%
